Measured values from ChEMBL document CHEMBL3120113, “New 1-arylindoles based serotonin 5-HT7 antagonists. Synthesis and binding evaluation studies” (Eur J Med Chem, 2014).

Assays:
[1] = target: T1, 5-hydroxytryptamine receptor 1A (Rattus norvegicus, UniProt P19327); assay: Displacement of [3H]-8-OH-DPAT from 5HT1A receptor in rat hippocampus homogenates after 15 mins by scintillation counting; assay type: tissue-based
T1 sequence (P19327 whole entry): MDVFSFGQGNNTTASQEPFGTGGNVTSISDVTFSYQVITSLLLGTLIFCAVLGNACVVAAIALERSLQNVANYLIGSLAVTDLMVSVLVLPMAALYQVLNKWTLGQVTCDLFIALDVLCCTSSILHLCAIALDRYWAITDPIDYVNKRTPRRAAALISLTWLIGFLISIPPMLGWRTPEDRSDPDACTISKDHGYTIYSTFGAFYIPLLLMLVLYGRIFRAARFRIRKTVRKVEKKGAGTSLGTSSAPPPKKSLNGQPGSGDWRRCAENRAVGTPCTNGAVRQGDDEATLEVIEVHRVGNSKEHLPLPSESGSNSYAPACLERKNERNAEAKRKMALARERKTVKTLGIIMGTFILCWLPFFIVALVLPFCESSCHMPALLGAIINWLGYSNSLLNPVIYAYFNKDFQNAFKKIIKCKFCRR
How it was run: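 Rat hippocampal membranes were prepared in 50 mM Tris–HCl pH 7.4 (35,000 g spins, 10 min at 37 °C between). Resuspended in Tris–HCl with 4 mM MgCl2, 10 mM pargyline and 0.1% ascorbate. 1 nM [3H]-8-OH-DPAT, 15 min at 37 °C, GF/B filtration. 10 μM 5-HT defined nonspecific binding. Triplicates at 7–8 concentrations (10⁻¹¹–10⁻⁴ M).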

[2] = target: 5-hydroxytryptamine receptor 2A (Homo sapiens) (UniProt P28223); assay: Binding affinity to 5HT2A receptor (unknown origin) at 1 uM
Chain of 5-hydroxytryptamine receptor 2A (Homo sapiens) (P28223 whole entry): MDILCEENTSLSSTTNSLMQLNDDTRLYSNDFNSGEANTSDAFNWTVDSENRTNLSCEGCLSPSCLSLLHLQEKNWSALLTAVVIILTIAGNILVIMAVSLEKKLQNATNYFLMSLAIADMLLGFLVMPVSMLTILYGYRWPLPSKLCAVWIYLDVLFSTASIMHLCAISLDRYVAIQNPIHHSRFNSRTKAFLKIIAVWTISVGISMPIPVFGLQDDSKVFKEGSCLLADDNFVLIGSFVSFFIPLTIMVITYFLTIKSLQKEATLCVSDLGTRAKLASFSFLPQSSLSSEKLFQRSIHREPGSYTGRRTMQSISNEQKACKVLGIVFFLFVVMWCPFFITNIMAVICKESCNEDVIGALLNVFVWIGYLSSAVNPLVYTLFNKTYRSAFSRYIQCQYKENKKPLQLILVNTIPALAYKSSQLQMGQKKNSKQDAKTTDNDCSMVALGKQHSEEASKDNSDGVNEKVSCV

[3] = target: 5-hydroxytryptamine receptor 2A (Homo sapiens) (UniProt P28223); assay: Binding affinity to 5HT2A receptor (unknown origin) at 10 nM
[4] = target: T2, 5-hydroxytryptamine receptor 7 (Homo sapiens, UniProt P34969); assay: Binding affinity to 5HT7 receptor (unknown origin)
T2 sequence (P34969 whole entry): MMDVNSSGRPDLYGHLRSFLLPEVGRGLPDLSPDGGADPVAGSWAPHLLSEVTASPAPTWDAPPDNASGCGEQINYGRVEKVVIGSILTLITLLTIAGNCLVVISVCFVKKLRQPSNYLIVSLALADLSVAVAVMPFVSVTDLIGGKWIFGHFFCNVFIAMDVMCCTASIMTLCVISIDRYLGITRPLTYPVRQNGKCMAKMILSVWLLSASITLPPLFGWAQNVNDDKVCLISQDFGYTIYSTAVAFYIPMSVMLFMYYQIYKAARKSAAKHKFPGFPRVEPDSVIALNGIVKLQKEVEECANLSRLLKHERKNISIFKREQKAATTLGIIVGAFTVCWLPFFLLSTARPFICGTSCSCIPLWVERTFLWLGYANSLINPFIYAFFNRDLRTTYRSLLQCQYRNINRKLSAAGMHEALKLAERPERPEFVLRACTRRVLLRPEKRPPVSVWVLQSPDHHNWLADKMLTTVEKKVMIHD

[5] = target: T3, 5-hydroxytryptamine receptor 1A (Homo sapiens, UniProt P08908); assay: Binding affinity to 5HT1A receptor (unknown origin)
T3 sequence (P08908 whole entry): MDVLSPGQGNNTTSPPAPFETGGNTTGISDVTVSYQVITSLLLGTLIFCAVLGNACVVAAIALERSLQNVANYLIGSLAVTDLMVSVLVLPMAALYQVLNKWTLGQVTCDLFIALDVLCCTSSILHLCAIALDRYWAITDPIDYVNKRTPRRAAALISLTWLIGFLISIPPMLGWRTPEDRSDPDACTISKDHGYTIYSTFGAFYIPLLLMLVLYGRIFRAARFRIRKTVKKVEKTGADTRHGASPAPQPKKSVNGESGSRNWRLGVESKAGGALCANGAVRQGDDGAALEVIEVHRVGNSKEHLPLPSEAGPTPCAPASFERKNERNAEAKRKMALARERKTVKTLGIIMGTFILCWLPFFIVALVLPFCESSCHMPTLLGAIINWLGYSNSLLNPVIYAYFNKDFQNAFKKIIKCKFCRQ

[6] = target: T2, 5-hydroxytryptamine receptor 7; assay: Displacement of [3H]-5-CT from cloned human 5HT7B receptor expressed in HEK293 cells after 1 hr by scintillation counting; assay type: cell-based
How it was run: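 HEK293 membranes stably expressing human 5-HT7b receptor, homogenized and spun twice at 35,000 g with 15 min at 37 °C between. Assay buffer was 50 mM Tris–HCl with 4 mM MgCl2, […] and 0.1% ascorbate. 0.6 nM [3H]-5-CT, 1 h at 37 °C, then filtration. 10 μM 5-HT defined nonspecific binding. Triplicates at 7–8 concentrations (10⁻¹¹–10⁻⁴ M).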

[7] = Selectivity ratio of Ki for human 5HT7B receptor to Ki for 5HT1A receptor in rat hippocampus homogenates; assay type: tissue-based
How it was run: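 Ratio of Ki values from two radioligand displacement assays. 5-HT1A: rat hippocampal membranes, 1 nM [3H]-8-OH-DPAT, 15 min at 37 °C, filtration. 5-HT7b: membranes from HEK293 cells stably expressing the human receptor, 0.6 nM [3H]-5-CT, 1 h at 37 °C. Both used Tris-HCl buffer with MgCl2, pargyline and ascorbate, and 10 μM 5-HT for nonspecific binding. Compounds were tested in triplicate at 7–8 concentrations (10⁻¹¹–10⁻⁴ M). Ki was derived by Cheng–Prusoff from three experiments.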

Ki [1] [µM]	SMILES	also measured
0.332	Cc1ccc(-n2cc(CN3CCN(c4ccccc4)CC3)c3ccccc32)cc1	
0.07	COc1ccccc1N1CCN(Cc2cn(-c3cccc4ccccc34)c3ccccc23)CC1	inhibition [2]: 10%; inhibition [3]: 6%
0.058	COc1ccccc1N1CCN(Cc2cn(-c3ccccc3C(C)C)c3ccccc23)CC1	
0.081	FC(F)(F)c1ccccc1-n1cc(CN2CCN(c3ccccc3)CC2)c2ccccc21	
0.086	COc1ccccc1-n1cc(CN2CCN(c3ccccc3)CC2)c2ccccc21	
0.055	COc1ccccc1N1CCN(Cc2cn(-c3ccccn3)c3ccccc23)CC1	
0.134	CCc1ccccc1-n1cc(CN2CCN(c3ccccc3)CC2)c2ccccc21	
0.095	c1ccc(N2CCN(Cc3cn(-c4ccccn4)c4ccccc34)CC2)cc1	
	COc1ccccc1N1CCN(Cc2ccn(-c3ccccc3C)c2)CC1	Ki [4]: 0.021 µM; Ki [5]: 0.041 µM
0.324	Cc1cccc(-n2cc(CN3CCN(c4ccccc4)CC3)c3ccccc32)c1C	
0.015	COc1ccccc1N1CCN(Cc2cn(-c3ccccc3C)c3ccccc23)CC1	
0.19	c1ccc(N2CCN(Cc3cn(-c4cccnc4)c4ccccc34)CC2)cc1	
0.057	Oc1ccccc1N1CCN(Cc2cn(-c3cccc4ccccc34)c3ccccc23)CC1	
0.216	c1ccc(N2CCN(Cc3cn(-c4ccccc4)c4ccccc34)CC2)cc1	
1.95	c1ccc(N2CCN(Cc3cn(-c4ccc5ccccc5c4)c4ccccc34)CC2)cc1	
0.545	c1ccc(N2CCN(Cc3cn(-c4cccc5ccccc45)c4ccccc34)CC2)cc1	
2.91	Cc1ccccc1-n1cc(CN2CCN(C)CC2)c2ccccc21	
0.017	Oc1ccccc1N1CCN(Cc2cn(-c3ccccc3)c3ccccc23)CC1	
0.036	N#Cc1ccccc1-n1cc(CN2CCN(c3ccccc3)CC2)c2ccccc21	
0.118	CC(C)c1ccccc1-n1cc(CN2CCN(c3ccccc3)CC2)c2ccccc21	
49	c1ccc(-c2ccc(-n3cc(CN4CCN(c5ccccc5)CC4)c4ccccc43)cc2)cc1	
0.01	COc1ccccc1N1CCN(Cc2cn(-c3ccccc3)c3ccccc23)CC1	
0.095	Cc1ccccc1-n1cc(CN2CCN(c3ccccc3)CC2)c2ccccc21	
0.09	Cc1cccc(-n2cc(CN3CCN(c4ccccc4)CC3)c3ccccc32)c1	
0.017	COc1ccccc1N1CCN(Cc2cn(-c3cccc(C)c3C)c3ccccc23)CC1	inhibition [2]: 0%; inhibition [3]: 0%

SMILES	Ki [1] [µM]	also measured
Cc1ccccc1-n1cc(CN2CC=C(c3ccccc3)CC2)c2ccccc21	0.178	
CN(C)CCc1cn(-c2ccccc2)c2ccccc12	0.062	Ki [6]: 1.2 µM; Ratio Ki [7]: 19
Cc1cccc(-n2cc(CCN(C)C)c3ccccc32)c1C	0.076	Ki [6]: 0.317 µM
CN(C)CCc1cn(-c2cccc3ccccc23)c2ccccc12	0.144	Ki [6]: 0.649 µM
Cc1ccccc1-n1cc(CCN(C)C)c2ccccc21	0.059	Ki [6]: 0.283 µM
